Results published in ChEMBL document CHEMBL1132384, “Design, synthesis, and evaluation of chromen-2-ones as potent and selective human dopamine D4 antagonists” (J Med Chem, 1999).
Calls of active or inactive are those of the source. No cut-off for these calls is given here.

Experiments:
[1] = molecular target: Dopamine D2 receptor (Homo sapiens); assay: Binding affinity using [3H]spiperone against cloned human Dopamine receptor D2L expressed in CHO-K1 cells
D(4) dopamine receptor = molecular target: T1, D(4) dopamine receptor (Homo sapiens, UniProt P21917); assay: Binding affinity using [3H]spiperone displacement from cloned human Dopamine receptor D4.2 expressed in CHO-K1 cells; assay type: cell-based
T1 sequence (P21917 whole entry): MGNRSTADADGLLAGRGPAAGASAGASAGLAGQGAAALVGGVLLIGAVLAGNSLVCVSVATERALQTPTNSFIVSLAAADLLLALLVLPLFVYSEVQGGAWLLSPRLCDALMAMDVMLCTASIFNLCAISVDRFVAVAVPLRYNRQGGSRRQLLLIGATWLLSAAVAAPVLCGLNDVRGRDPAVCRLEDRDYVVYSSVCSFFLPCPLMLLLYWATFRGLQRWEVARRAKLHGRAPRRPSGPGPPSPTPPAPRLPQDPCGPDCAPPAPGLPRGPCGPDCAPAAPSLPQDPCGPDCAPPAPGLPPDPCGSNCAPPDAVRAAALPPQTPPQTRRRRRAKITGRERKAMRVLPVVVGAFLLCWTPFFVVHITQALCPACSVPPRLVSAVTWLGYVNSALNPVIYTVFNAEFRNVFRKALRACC

Rattus norvegicus [2] = assay: Compound was tested for the levels of striatal dopamine synthesis in rat after a dosage of 10 mg/kg intraperitoneally and expressed as % of control; assay type: functional; conditions: route intraperitoneal
Outline: (§1)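 Rats given drug 10 mg/kg ip 60 min before and NSD 1015 (decarboxylase inhibitor) 30 min before decapitation; striatal and hippocampal DOPA by HPLC with electrochemical detection, as percentage increase over control; mean of 4 animals.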

Rattus norvegicus [3] = assay: Compound was tested for the levels of hippocampal dopamine synthesis in rat after a dosage of 10 mg/kg intraperitoneally and expressed as % of control; assay type: functional, Hippocampus; conditions: route intraperitoneal
Outline: as §1

[4] = molecular target: T2, D(4) dopamine receptor (Homo sapiens) (UniProt P21917); assay: Compound was tested for the inhibition of [3H]-thymidine uptake in CHO p-5 cells transfected with Dopamine receptor D4.2; assay type: functional, cell-based
T2 sequence (whole entry): T1 sequence (P21917 whole entry)

[5] = molecular target: T2, D(4) dopamine receptor (Homo sapiens); assay: Compound was tested for the inhibition of [3H]thymidine uptake in CHO p-5 cells transfected with human Dopamine receptor D4.2; assay type: functional, cell-based
Outline: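 Antagonism of quinpirole (full agonist) stimulated mitogenesis in CHO cells expressing human D4.2. After 18 h, [3H]thymidine 0.25 μCi/well for 2 h, trypsin 1 h, then filtered and counted. Intrinsic activity taken relative to quinpirole; IC50 derived.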

[6] = molecular target: T2, D(4) dopamine receptor (Homo sapiens); assay: Ratio of receptor binding towards D2 to D4 receptor
Outline: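 Ki from [3H]spiperone displacement at cloned human D2L and D4.2 receptors expressed in CHO-K1 cells. Six concentrations run in triplicate, fitted by nonlinear regression. Ratio taken as D2L Ki over D4.2 Ki.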

Rattus norvegicus [7] = assay: Compound was tested for the levels of hippocampal dopamine synthesis in rat after a dosage of 10 mg/kg intraperitoneally and expressed as % of control animals; assay type: functional, Hippocampus; conditions: route intraperitoneal
Rattus norvegicus [8] = assay: Compound was tested for the levels of striatal dopamine synthesis in rat after a dosage of 10 mg/kg intraperitoneally and expressed as % of control animals; assay type: functional; conditions: route intraperitoneal
Rattus norvegicus [9] = assay: Behavioral effect expressed as inhibition of spontaneous motor activity in rats, ip; NA=Not active; assay type: functional, organism-based
D(3) dopamine receptor = D(3) dopamine receptor (Homo sapiens, UniProt P35462); assay: Compound was tested for binding affinity using [3H]spiperone against cloned human Dopamine receptor D3 expressed in CHO-K1 cells; assay type: cell-based
Sequence of D(3) dopamine receptor (P35462 whole entry): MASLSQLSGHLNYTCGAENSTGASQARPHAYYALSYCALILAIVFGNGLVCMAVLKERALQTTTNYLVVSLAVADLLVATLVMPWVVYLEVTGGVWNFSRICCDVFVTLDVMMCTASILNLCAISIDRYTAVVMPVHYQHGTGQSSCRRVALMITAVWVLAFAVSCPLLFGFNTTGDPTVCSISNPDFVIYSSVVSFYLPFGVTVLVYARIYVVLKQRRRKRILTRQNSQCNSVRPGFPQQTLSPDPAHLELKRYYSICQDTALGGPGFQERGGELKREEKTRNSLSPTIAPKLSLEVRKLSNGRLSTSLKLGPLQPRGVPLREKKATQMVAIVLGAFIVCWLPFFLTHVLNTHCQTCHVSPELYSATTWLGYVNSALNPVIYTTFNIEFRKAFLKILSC
Outline: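 Cloned human receptors expressed in CHO-K1 cells, displacement of [3H]spiperone; Ki from six concentrations run in triplicate, nonlinear regression.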

[10] = molecular target: 5-hydroxytryptamine receptor 2A (Bos taurus, UniProt Q75Z89); assay: Compound was tested for binding affinity using [3H]ketanserin against 5-hydroxytryptamine 2 receptor
Sequence of 5-hydroxytryptamine receptor 2A (Q75Z89 whole entry): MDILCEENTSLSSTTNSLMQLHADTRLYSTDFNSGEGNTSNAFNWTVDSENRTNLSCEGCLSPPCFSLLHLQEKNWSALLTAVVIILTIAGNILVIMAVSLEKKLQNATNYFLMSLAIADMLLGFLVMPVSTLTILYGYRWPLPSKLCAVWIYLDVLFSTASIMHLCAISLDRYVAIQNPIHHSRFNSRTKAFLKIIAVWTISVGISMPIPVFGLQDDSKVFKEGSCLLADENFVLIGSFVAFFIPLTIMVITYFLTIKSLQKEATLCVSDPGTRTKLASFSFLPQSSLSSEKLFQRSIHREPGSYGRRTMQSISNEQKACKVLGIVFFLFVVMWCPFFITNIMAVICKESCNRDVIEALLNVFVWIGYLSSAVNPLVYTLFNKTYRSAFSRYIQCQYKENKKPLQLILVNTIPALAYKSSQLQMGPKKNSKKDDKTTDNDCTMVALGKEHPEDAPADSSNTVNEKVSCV

Rattus norvegicus [11] = assay: Behavioral effect expressed as inhibition of amphetamine-stimulated locomotor activity in rats, ip; assay type: functional
Rattus norvegicus [12] = assay: Behavioral effect expressed as catalepsy test in rats, po; NA=Not active; assay type: functional, organism-based
Outline: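 Rats dosed orally; front paws placed on an elevated bar, time (s) paws stayed on bar recorded over three consecutive 1-min trials, retested 2 h postdose. Value is mean response time for third trial.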

[13] = molecular target: T3, 5-hydroxytryptamine receptor 1A (Mus musculus, UniProt Q64264); assay: Compound was tested for binding affinity using [3H]8-OH-DPAT against 5-hydroxytryptamine 1A receptor
T3 sequence (Q64264 whole entry): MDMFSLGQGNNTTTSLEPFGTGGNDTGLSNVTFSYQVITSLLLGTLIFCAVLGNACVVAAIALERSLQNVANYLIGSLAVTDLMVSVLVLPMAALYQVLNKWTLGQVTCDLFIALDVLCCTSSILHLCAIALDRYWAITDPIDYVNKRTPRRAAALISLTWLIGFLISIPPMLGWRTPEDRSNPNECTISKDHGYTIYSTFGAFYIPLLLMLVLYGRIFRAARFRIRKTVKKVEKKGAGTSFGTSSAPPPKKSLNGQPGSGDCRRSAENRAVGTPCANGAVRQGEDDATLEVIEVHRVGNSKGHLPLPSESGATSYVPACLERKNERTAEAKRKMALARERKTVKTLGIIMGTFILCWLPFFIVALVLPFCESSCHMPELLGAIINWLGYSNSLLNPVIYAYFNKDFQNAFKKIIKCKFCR

Mus musculus = assay: Behavioral effect expressed as reversal of prepulse inhibition of acoustic startle in mice, ip; active at 30 mg/kg; assay type: functional, organism-based; parameters: dose 30 mg/kg
Outline: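 Vehicle or test compound given ip 15 min before sc saline or apomorphine (0.25 mg/kg); 30-min session of 90 trials after 5-min 70 dB white-noise acclimation, prepulses 2–16 dB over background (20 ms), startle pulses 40 ms. %PPI from 16-dB prepulse; t-test; minimal effective dose reported.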

| Ki [1] [µM] | Ki (D(4) dopamine receptor) [nM] | Compound | further results |
| --- | --- | --- | --- |
| 1.94 | 16 | Cc1ccccc1N1CCN(Cc2ccc3ccc(=O)oc3c2)CC1 | – |
| – | 19 | O=c1ccc2ccc(CN3CCC(c4ccccc4)CC3)cc2o1 | – |
| – | 59 | O=c1ccc2ccc(CN3CCN(c4ccc(F)cc4)CC3)cc2o1 | – |
| 5.836 | 11 | Cc1ccc(N2CCN(Cc3ccc4oc(=O)ccc4c3)CC2)cc1 | Control (Rattus norvegicus [2]): 22%; Control (Rattus norvegicus [3]): -16%; Intrinsic activity [4]: 0% |
| – | 227 | CC(C)(C)c1ccc(N2CCN(Cc3ccc4ccc(=O)oc4c3)CC2)cc1 | – |
| – | 2660 | CCN(CCNCc1ccc2ccc(=O)oc2c1)c1ccccc1 | – |
| – | 93 | O=c1ccc2ccc(CN3CCN(c4ccc(Cl)cc4)CC3)cc2o1 | – |
| – | – | Cc1ccc(NCCNCc2ccc3ccc(=O)oc3c2)cc1 | Intrinsic activity [5]: 0% |
| – | 410 | CCN(CCNc1ccccc1)Cc1ccc2ccc(=O)oc2c1 | – |
| – | – | O=c1ccc2ccc(CNCCNc3ccccc3)cc2o1 | Control (Rattus norvegicus [9]): inactive; Ki (D(3) dopamine receptor): 424 nM; Ki [10]: > 4.35 µM; Control (Rattus norvegicus [7]): 32%; Control (Rattus norvegicus [8]): 20%; ED50 (Rattus norvegicus [11]): 3 mg/kg; Control (Rattus norvegicus [12]): inactive; Intrinsic activity [5]: 0%; Ki [13]: 3.71 µM; Behavioral effect (Mus musculus): Active |
| 5.3 | 27 | O=c1ccc2ccc(CN3CCN(c4ccccc4)CC3)cc2o1 | – |
| 4.4 | 32 | Cc1cccc(N2CCN(Cc3ccc4ccc(=O)oc4c3)CC2)c1 | – |
| – | 75 | COc1ccc(N2CCN(Cc3ccc4ccc(=O)oc4c3)CC2)cc1 | – |
| 0.433 | 14 | Cc1ccc(N2CCN(Cc3ccc4ccc(=O)oc4c3)CC2)cc1C | – |

| Compound | Ki [1] [µM] | Ki (D(4) dopamine receptor) [nM] | further results |
| --- | --- | --- | --- |
| O=c1ccc2ccc(CN3CC=C(c4ccccc4)CC3)cc2o1 | 0.121 | 4.4 | – |
| Cc1ccc(N2CCN(Cc3ccc4ccc(=O)oc4c3)CC2)cc1Cl | 5.882 | 6.9 | Ratio [6]: 852; Control (Rattus norvegicus [7]): 27%; Control (Rattus norvegicus [8]): 19%; Intrinsic activity [5]: 0% |
| Cc1cccc(N2CCN(Cc3ccc4oc(=O)ccc4c3)CC2)c1 | – | 74 | – |
